ChEMBL document CHEMBL1134845, “Syntheses and biological activities of a novel group of steroidal derived inhibitors for human Cdc25A protein phosphatase” (J Med Chem, 2001)
Each block holds one compound with its values, some of them ahead of it.

What was measured:
786-0 = assay: Growth inhibitory activity was determined against 786-0 cancer cell line of Renal cancer; type: functional; conditions: Homo sapiens
Method in brief: (§1)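 NCI 60 human tumour cell line screen run at the National Cancer Institute. Cell growth and viability read with the protein stain sulforhodamine B, which binds basic amino acids of cells left attached after washing. […] MG MID is the mean GI50 calculated over all panels.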

A549 = assay: Growth inhibitory activity was determined against A549/ATCC cancer cell line of non-small cell lung cancer; type: functional, Homo sapiens; conditions: Homo sapiens, A549; method in brief: as §1
COLO 205 = assay: Growth inhibitory activity was determined against COLO 205 cancer cell line colon cancer; type: functional, Homo sapiens; conditions: Homo sapiens, COLO 205; method in brief: as §1
[1] = target: T1, M-phase inducer phosphatase 1 (Homo sapiens, UniProt P30304); assay: (§2) Inhibitory activity tested against cell division cycle 25A (assay using fluorescein diphosphate (FDP) as substrate)
T1 sequence (P30304 whole entry): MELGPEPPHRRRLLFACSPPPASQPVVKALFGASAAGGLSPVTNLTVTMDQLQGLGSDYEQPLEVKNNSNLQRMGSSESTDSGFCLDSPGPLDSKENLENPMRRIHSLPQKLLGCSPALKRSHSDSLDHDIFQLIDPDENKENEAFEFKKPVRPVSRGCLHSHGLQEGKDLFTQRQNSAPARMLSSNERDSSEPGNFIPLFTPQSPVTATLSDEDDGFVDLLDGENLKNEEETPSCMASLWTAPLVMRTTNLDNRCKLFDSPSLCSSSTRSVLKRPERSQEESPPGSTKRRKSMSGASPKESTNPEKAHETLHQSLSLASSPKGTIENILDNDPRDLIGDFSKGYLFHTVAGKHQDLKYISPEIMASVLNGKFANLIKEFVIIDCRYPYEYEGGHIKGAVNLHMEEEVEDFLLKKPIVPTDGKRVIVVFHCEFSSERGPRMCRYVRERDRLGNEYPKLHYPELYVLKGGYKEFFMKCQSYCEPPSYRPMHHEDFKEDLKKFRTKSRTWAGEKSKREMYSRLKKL
Method in brief: (§3)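 Recombinant human GST-Cdc25A fusion protein, each batch calibrated so that FDP was dephosphorylated linearly over 20 min. Fluorescein diphosphate was the substrate. Reactions ran 15 min at 25 °C in the dark and were stopped with sodium orthovanadate. IC50 came from at least two independent runs, each in triplicate.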

HT-29 = assay: Growth inhibitory activity was determined against HT-29 cancer cell line colon cancer; type: functional, Homo sapiens; conditions: Homo sapiens, HT-29; method in brief: as §1
HCC 2998 = assay: Growth inhibitory activity was determined against HCC2998 cancer cell line colon cancer; type: functional, Homo sapiens; conditions: Homo sapiens, HCC 2998; method in brief: as §1
LOX IMVI = assay: Growth inhibitory activity was determined against LOX IMVI cancer cell line of melanoma; type: functional, Homo sapiens; conditions: Homo sapiens, LOX IMVI; method in brief: as §1
NCI-H23 = assay: Growth inhibitory activity was determined against NCI-H23 cancer cell line of non-small cell lung cancer; type: functional, Homo sapiens; conditions: Homo sapiens, NCI-H23; method in brief: as §1
NCI-H522 = assay: Growth inhibitory activity was determined against NCI-H522 cancer cell line of non-small cell lung cancer; type: functional; conditions: Homo sapiens; method in brief: as §1
NCI/ADR-RES = assay: Growth inhibitory activity was determined against NCI/ADR-RES cancer cell line of Breast cancer; type: functional, Homo sapiens; conditions: Homo sapiens, NCI/ADR-RES; method in brief: as §1
OVCAR-8 = assay: Growth inhibitory activity was determined against OVCAR-8 cancer cell line of Ovarian cancer; type: functional; conditions: Homo sapiens; method in brief: as §1
SN12C = assay: Growth inhibitory activity was determined against SN12C cancer cell line of Renal cancer; type: functional; conditions: Homo sapiens; method in brief: as §1
SF-539 = assay: Growth inhibitory activity was determined against SF-539 cancer cell line of CNS cancer; type: functional; conditions: Homo sapiens; method in brief: as §1
SF-268 = assay: Growth inhibitory activity was determined against SF-268 cancer cell line of CNS cancer; type: functional; conditions: Homo sapiens; method in brief: as §1
SK-MEL-5 = assay: Growth inhibitory activity was determined against SK-MEL-5 cancer cell line of melanoma; type: functional, Homo sapiens; conditions: Homo sapiens, SK-MEL-5; method in brief: as §1
UO-31 = assay: Growth inhibitory activity was determined against UO-31 cancer cell line of Renal cancer; type: functional; conditions: Homo sapiens; method in brief: as §1
PC-3 = assay: Growth inhibitory activity was determined against PC-3 cancer cell line of Prostate cancer; type: functional; conditions: Homo sapiens; method in brief: as §1
T47D = assay: Growth inhibitory activity was determined against T-47D cancer cell line of Breast cancer; type: functional, Homo sapiens; conditions: Homo sapiens, T47D; method in brief: as §1
OVCAR-3 = assay: Growth inhibitory activity was determined against OVCAR-3 cancer cell line of Ovarian cancer; type: functional; conditions: Homo sapiens; method in brief: as §1
BT-549 (Homo sapiens) = assay: Growth inhibitory activity was determined against BT-549 cancer cell line of Breast cancer; conditions: Homo sapiens, BT-549
[2] = target: T1, M-phase inducer phosphatase 1; assay: Inhibitory activity tested against cell division cycle 25A (assay using p-nitro phenyl phosphate (pNPP) as substrate)
[3] = target: T2, Receptor-type tyrosine-protein phosphatase C (Homo sapiens, UniProt P08575); assay: Inhibitory activity tested against Human CD45 Phosphatase (assay using p-nitrophenyl phosphate (pNPP) as substrate)
T2 sequence (P08575 whole entry): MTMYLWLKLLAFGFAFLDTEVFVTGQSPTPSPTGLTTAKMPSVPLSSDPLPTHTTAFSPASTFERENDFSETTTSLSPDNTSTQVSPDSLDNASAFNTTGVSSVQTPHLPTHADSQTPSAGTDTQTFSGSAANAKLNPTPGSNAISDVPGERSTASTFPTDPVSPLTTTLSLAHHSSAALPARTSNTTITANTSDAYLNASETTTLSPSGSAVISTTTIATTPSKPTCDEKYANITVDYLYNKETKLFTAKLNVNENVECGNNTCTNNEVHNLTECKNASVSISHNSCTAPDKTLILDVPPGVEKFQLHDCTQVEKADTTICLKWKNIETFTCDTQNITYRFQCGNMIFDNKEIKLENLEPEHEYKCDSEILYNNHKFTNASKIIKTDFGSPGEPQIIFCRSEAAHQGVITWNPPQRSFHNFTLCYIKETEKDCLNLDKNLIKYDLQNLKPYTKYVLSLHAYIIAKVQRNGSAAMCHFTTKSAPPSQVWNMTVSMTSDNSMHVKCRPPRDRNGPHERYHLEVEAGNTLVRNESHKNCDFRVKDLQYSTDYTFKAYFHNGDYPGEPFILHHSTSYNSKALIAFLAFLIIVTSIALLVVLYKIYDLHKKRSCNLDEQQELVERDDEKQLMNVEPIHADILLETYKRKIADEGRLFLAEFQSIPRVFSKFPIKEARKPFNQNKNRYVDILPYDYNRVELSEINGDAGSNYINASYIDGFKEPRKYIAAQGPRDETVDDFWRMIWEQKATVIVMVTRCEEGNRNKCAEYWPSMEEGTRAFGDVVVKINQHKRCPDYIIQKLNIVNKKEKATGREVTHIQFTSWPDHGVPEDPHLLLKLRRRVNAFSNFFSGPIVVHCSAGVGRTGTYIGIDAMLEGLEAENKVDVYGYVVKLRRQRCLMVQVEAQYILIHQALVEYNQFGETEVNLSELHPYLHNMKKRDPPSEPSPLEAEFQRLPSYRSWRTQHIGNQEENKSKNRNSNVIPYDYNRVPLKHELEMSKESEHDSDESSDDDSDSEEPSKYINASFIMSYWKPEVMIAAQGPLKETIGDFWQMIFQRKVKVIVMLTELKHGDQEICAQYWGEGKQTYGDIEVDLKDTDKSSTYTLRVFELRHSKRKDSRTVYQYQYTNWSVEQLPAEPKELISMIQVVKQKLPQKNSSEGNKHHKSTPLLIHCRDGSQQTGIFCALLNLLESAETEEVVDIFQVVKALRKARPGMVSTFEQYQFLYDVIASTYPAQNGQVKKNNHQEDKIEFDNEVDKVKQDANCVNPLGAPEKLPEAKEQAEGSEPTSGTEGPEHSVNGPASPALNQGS

[4] = target: T3, M-phase inducer phosphatase 1 (Homo sapiens) (UniProt P30304); assay: as §2; conditions: concentration not given here
T3 sequence (whole entry): T1 sequence (P30304 whole entry)
Method in brief: as §3, with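 “orthovanadate. Fluorescein monophosphate was read at 485 nm excitation and 530 nm emission.” for “orthovanadate.”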

SMILES: CC(C)CCCC(C)[C@H]1CC[C@H]2[C@H](CC(=O)O)[C@@H](C(C)CCCCC#N)CC[C@]12C (stereo in doubt; 21)
- GI50 (786-0): 8.45 µM
- GI50 (A549): 5.09 µM
- GI50 (COLO 205): 5.29 µM
- IC50 [1]: 2.2 µM
- GI50 (HT-29): 4.69 µM
- GI50 (HCC 2998): 5.36 µM
- GI50 (LOX IMVI): 4.86 µM
- GI50 (NCI-H23): 5.27 µM
- GI50 (NCI-H522): > 25 µM
- GI50 (NCI/ADR-RES): 5.34 µM
- GI50 (OVCAR-8): 4.88 µM
- GI50 (SN12C): 6.05 µM
- GI50 (SF-539): 10.8 µM
- GI50 (SF-268): > 25 µM
- GI50 (SK-MEL-5): 7.04 µM
- GI50 (UO-31): 9.97 µM
- GI50 (PC-3): 7.15 µM
- GI50 (T47D): 6.69 µM
- GI50 (OVCAR-3): 5.25 µM
- GI50 (BT-549 (Homo sapiens)): 5.16 µM

SMILES: CCOC(=O)CSC(=S)O[C@H]1CC[C@@]2(C)[C@@H](CC[C@@H]3[C@@H]2CC[C@]2(C)[C@@H]([C@H](C)CCCC(C)C)CC[C@@H]32)C1
- IC50 [1]: > 100 µM

SMILES: CC(C)CCC[C@@H](C)[C@H]1CC[C@H]2[C@@H]3CC[C@H]4C[C@@H](OC(=S)S)CC[C@]4(C)[C@H]3CC[C@]12C
- IC50 [1]: 1.1 µM
- IC50 [2]: 11.7 µM
- IC50 [3]: > 100 µM

SMILES: C/C(=C/CCCC#N)[C@H]1CC[C@]2(C)[C@@H](C(C)CCCC(C)C)CC[C@H]2[C@@H]1CC(=O)O (some centres not stated)
- IC50 [1]: 2.4 µM

SMILES: CC(=O)OC1CC[C@](C)([C@H]2CC[C@]3(C)[C@@H]([C@H](C)CCCC(C)C)CC[C@H]3[C@@H]2CC(=O)O)C(=O)C1 (some centres not stated)
- IC50 [1]: 9.3 µM

SMILES: CC(C)CCC[C@@H](C)[C@H]1CC[C@H]2[C@@H]3CC[C@H]4C[C@@H](OC(=S)SCC(=O)c5ccccc5)CC[C@]4(C)[C@H]3CC[C@]12C
- IC50 [1]: > 100 µM

The next lines start with the values.

- IC50 [1]: 10.5 µM
SMILES: COC(CC#N)CC[C@@]1(C)OC(=O)C[C@H]2[C@@H]3CC[C@H]([C@H](C)CCCC(C)C)[C@@]3(C)CC[C@@H]21 (some centres not stated)

- IC50 [1]: 0.7 µM
SMILES: CC(C)CCC[C@@H](C)[C@H]1CC[C@H]2[C@@H]3CC[C@H]4C[C@@H](OCC(=O)O)CC[C@]4(C)[C@H]3CC[C@]12C

- IC50 [1]: 2.1 µM
SMILES: CC(C)CCC[C@@H](C)[C@H]1CC[C@H]2[C@@H]3CC[C@H]4C[C@@H](O/C(S)=N\c5ccccc5)CC[C@]4(C)[C@H]3CC[C@]12C

- IC50 [1]: 0.9 µM
SMILES: CC(C)CCC[C@@H](C)[C@H]1CC[C@H]2[C@@H]3CC[C@H]4C[C@@H](OC(=S)SCC(=O)O)CC[C@]4(C)[C@H]3CC[C@]12C

- inhibition [4]: 19%
SMILES: CC(C)CCC[C@@H](C)[C@H]1CC[C@H]2[C@@H]3CC[C@H]4C[C@@H](O/C(S)=N\c5cccc6ccccc56)CC[C@]4(C)[C@H]3CC[C@]12C
